This note sets out measurements from ChEMBL document CHEMBL1133105, “Antimalarial, antitrypanosomal, and antileishmanial activities and cytotoxicity of bis(9-amino-6-chloro-2-methoxyacridines): influence of the linker” (J Med Chem, 2000).

The structures appear in SMILES notation.

For the first test, the system named is Leishmania infantum. The test can be described thus: Percentage of activity against Leishmania infantum at 12.5 uM Concentration; Toxic upon mouse primary peritoneal macrophages. The class given is functional, organism-based.
Details: not given
An outline of the steps:
(§1)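 Starch-stimulated mouse peritoneal macrophages, 30 000/well, infected after 24 h with spleen-derived L. infantum amastigotes (10:1) together with 2-fold drug dilutions (12.5–1.56 µM). Incubated 7 days at 37 °C, 5% CO2. Wright-stained slides scored microscopically as % reduction of total parasite load or of infected macrophages. Uninfected treated cultures judged microscopically for macrophage toxicity.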
Regarding `COc1ccc2nc3cc(Cl)ccc3c(NCCCCCCCCCCCCNc3c4ccc(Cl)cc4nc4ccc(OC)cc34)c2c1`, the Cytotoxicity result is “Toxic”.

With `COc1ccc2nc3cc(Cl)ccc3c(NCCCN(CCCNc3c4ccc(Cl)cc4nc4ccc(OC)cc34)C(=O)C(CCCCNC(=O)OCC3c4ccccc4-c4ccccc43)NC(=O)OC(C)(C)C)c2c1` (centres undefined), the Cytotoxicity result was “Toxic”.

The test system of another test is Trypanosoma brucei. The test can be described thus: Percentage of activity against Trypanosoma brucei at 12.5 uM.
Details: not given
The class given is functional. In a few lines: (§2)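 Bloodstream-form T. brucei in HMI-9 medium, 10 000 parasites/well, exposed to 12.5, 6.25, 3.13 and 1.56 µM drug for 4 days. Read-out is % inhibition of parasite multiplication. Macrophage toxicity judged on mouse primary peritoneal macrophages.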
For the compound `COc1ccc2nc3cc(Cl)ccc3c(NCCCCCCCCCCCCNc3c4ccc(Cl)cc4nc4ccc(OC)cc34)c2c1`, the “Inhibition of parasite multiplication” value stood at 100%.

Turning to `COc1ccc2nc3cc(Cl)ccc3c(NCCCN(CCCNc3c4ccc(Cl)cc4nc4ccc(OC)cc34)C(=O)C(CCCCNC(=O)OCC3c4ccccc4-c4ccccc43)NC(=O)OC(C)(C)C)c2c1` (centres undefined), the “Inhibition of parasite multiplication” value turned out to be 100%.

The next test concerns Trypanosoma brucei. The test can be described thus: Percentage of activity against Trypanosoma brucei at 1.56 uM. The class given is functional.
Details: not given
An outline of the steps: as §2
Consider `COc1ccc2nc3cc(Cl)ccc3c(NCCCCCCCCCCCCNc3c4ccc(Cl)cc4nc4ccc(OC)cc34)c2c1`, for which the “Percent inhibition of parasite multiplication” value stood at 70%.

As to `COc1ccc2nc3cc(Cl)ccc3c(NCCCN(CCCNc3c4ccc(Cl)cc4nc4ccc(OC)cc34)C(=O)C(CCCCNC(=O)OCC3c4ccccc4-c4ccccc43)NC(=O)OC(C)(C)C)c2c1` (centres undefined), the “Percent inhibition of parasite multiplication” value was 100%.

A further test deals with Trypanosoma cruzi. The test can be described thus: Percentage of activity against Trypanosoma cruzi at 12.5 uM; Toxic upon mouse primary peritoneal macrophages. The class given is functional, organism-based.
Details: not given
An outline of the steps:
(§3)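 Mouse peritoneal macrophages, 30 000/well, infected after 24 h with about 100 000 T. cruzi trypomastigotes per well plus 2-fold drug dilutions (12.5–1.56 µM). Incubated 4 days at 37 °C, 5% CO2. Methanol-fixed, Giemsa-stained and scored microscopically as % reduction of total parasite load (free trypomastigotes plus intracellular amastigotes) versus untreated controls.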
For the compound `COc1ccc2nc3cc(Cl)ccc3c(NCCCN(CCCNc3c4ccc(Cl)cc4nc4ccc(OC)cc34)C(=O)C(CCCCNC(=O)OCC3c4ccccc4-c4ccccc43)NC(=O)OC(C)(C)C)c2c1` (centres undefined), the Cytotoxicity result was “Toxic”.

A further test relates to MRC5. Kind of test: Cytotoxicity on MRC-5 cells at 25 uM. The class given is functional. Particulars: Homo sapiens. An outline of the steps: (§4)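 MRC-5 human diploid embryonic lung cells seeded at 5 000/well, washed after 24 h, then given 2-fold drug dilutions (25, 12.5, 6.25, 3.13 µM) in RPMI + 5% FCS, final DMSO below 0.5%. Incubated 7 days at 37 °C, 5% CO2. MTT colorimetric read-out, scored as % reduction of absorbance at 540 nm versus untreated controls.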
In turn, `COc1ccc2nc3cc(Cl)ccc3c(NCCCCCCCCCCCCNc3c4ccc(Cl)cc4nc4ccc(OC)cc34)c2c1` had a cytotoxicity at 25 µM of 100%.

`COc1ccc2nc3cc(Cl)ccc3c(NCCCN(CCCNc3c4ccc(Cl)cc4nc4ccc(OC)cc34)C(=O)C(CCCCNC(=O)OCC3c4ccccc4-c4ccccc43)NC(=O)OC(C)(C)C)c2c1` (centres undefined) had a cytotoxicity at 25 µM of 100%.

The subject of another test is Trypanosoma cruzi. The test can be described thus: Percentage of activity against Trypanosoma cruzi at 3.13 uM. The class given is functional.
Details: not given
An outline of the steps:
as §3
For the compound `COc1ccc2nc3cc(Cl)ccc3c(NCCCCCCCCCCCCNc3c4ccc(Cl)cc4nc4ccc(OC)cc34)c2c1`, the “Reduction of T. cruzi parasite load” value stood at 0%.

In the case of `COc1ccc2nc3cc(Cl)ccc3c(NCCCN(CCCNc3c4ccc(Cl)cc4nc4ccc(OC)cc34)C(=O)C(CCCCNC(=O)OCC3c4ccccc4-c4ccccc43)NC(=O)OC(C)(C)C)c2c1` (centres undefined), the “Reduction of T. cruzi parasite load” value was found to be 20%.

The test system of another test is MRC5. Kind of test: Cytotoxicity on MRC-5 cells at 6.25 uM. The class given is functional. Particulars: Homo sapiens. An outline of the steps: as §4
In turn, `COc1ccc2nc3cc(Cl)ccc3c(NCCCCCCCCCCCCNc3c4ccc(Cl)cc4nc4ccc(OC)cc34)c2c1` showed a cytotoxicity at 6.25 µM of 0%.

The compound `COc1ccc2nc3cc(Cl)ccc3c(NCCCN(CCCNc3c4ccc(Cl)cc4nc4ccc(OC)cc34)C(=O)C(CCCCNC(=O)OCC3c4ccccc4-c4ccccc43)NC(=O)OC(C)(C)C)c2c1` (centres undefined) returned a cytotoxicity at 6.25 µM of 80%.

Another test has as its system Leishmania infantum. The test can be described thus: Percentage of activity against Leishmania infantum at 3.13 uM. The class given is functional.
Details: not given
An outline of the steps: as §1
Consider `COc1ccc2nc3cc(Cl)ccc3c(NCCCCCCCCCCCCNc3c4ccc(Cl)cc4nc4ccc(OC)cc34)c2c1`, for which the “Percent antileishmanial activity (reduction of parasite load)” value was found to be 40%.

As for `COc1ccc2nc3cc(Cl)ccc3c(NCCCN(CCCNc3c4ccc(Cl)cc4nc4ccc(OC)cc34)C(=O)C(CCCCNC(=O)OCC3c4ccccc4-c4ccccc43)NC(=O)OC(C)(C)C)c2c1` (centres undefined), the “Percent antileishmanial activity (reduction of parasite load)” value stood at 0%.

Another test concerns Trypanosoma cruzi. Kind of test: Percentage of activity against Trypanosoma cruzi at 6.25 uM Concentration. The class given is functional.
Details: not given
In a few lines:
as §3
For `COc1ccc2nc3cc(Cl)ccc3c(NCCCCCCCCCCCCNc3c4ccc(Cl)cc4nc4ccc(OC)cc34)c2c1`, the “Reduction of T. cruzi parasite load” value turned out to be 40%.

As to `COc1ccc2nc3cc(Cl)ccc3c(NCCCN(CCCNc3c4ccc(Cl)cc4nc4ccc(OC)cc34)C(=O)C(CCCCNC(=O)OCC3c4ccccc4-c4ccccc43)NC(=O)OC(C)(C)C)c2c1` (centres undefined), the “Reduction of T. cruzi parasite load” value is 80%.

For a further test, the system named is Trypanosoma brucei. The test can be described thus: Percentage of activity against Trypanosoma brucei at 3.13 uM. The class given is functional.
Details: not given
In a few lines: as §2
Compound `COc1ccc2nc3cc(Cl)ccc3c(NCCCCCCCCCCCCNc3c4ccc(Cl)cc4nc4ccc(OC)cc34)c2c1` had a Parasite growth inhibition of 100%.

Take `COc1ccc2nc3cc(Cl)ccc3c(NCCCN(CCCNc3c4ccc(Cl)cc4nc4ccc(OC)cc34)C(=O)C(CCCCNC(=O)OCC3c4ccccc4-c4ccccc43)NC(=O)OC(C)(C)C)c2c1` (centres undefined): the Parasite growth inhibition came to 100%.

The test system of the next test is Leishmania infantum. The test can be described thus: Percentage of activity against Leishmania infantum 6.25 uM. The class given is functional.
Details: not given
An outline of the steps: as §1
Turning to `COc1ccc2nc3cc(Cl)ccc3c(NCCCCCCCCCCCCNc3c4ccc(Cl)cc4nc4ccc(OC)cc34)c2c1`, the “Antileishmanial activity (% reduction of parasite load)” value is listed as 80%.

On to `COc1ccc2nc3cc(Cl)ccc3c(NCCCN(CCCNc3c4ccc(Cl)cc4nc4ccc(OC)cc34)C(=O)C(CCCCNC(=O)OCC3c4ccccc4-c4ccccc43)NC(=O)OC(C)(C)C)c2c1` (centres undefined), for which the “Antileishmanial activity (% reduction of parasite load)” value is 40%.

The next test deals with Trypanosoma cruzi. Kind of test: Percentage of activity against Trypanosoma cruzi at 12.5 uM. The class given is functional.
Details: not given
An outline of the steps: as §3
For the compound `COc1ccc2nc3cc(Cl)ccc3c(NCCCCCCCCCCCCNc3c4ccc(Cl)cc4nc4ccc(OC)cc34)c2c1`, the “T. cruzi parasite load reduction” value is on record as 90%.

For another test, the system named is Plasmodium falciparum. The test can be described thus: In vitro sensitivity for Plasmodium falciparum FcB1R. The class given is functional, organism-based.
Details: not given
An outline of the steps: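 Asynchronous P. falciparum cultures in human erythrocytes (0.5% parasitemia, 1% haematocrit) exposed to serially diluted drug for 24 h at 37 °C. [3H]hypoxanthine (0.5 µCi/well) then added for a further 24 h. Uptake compared with drug-free controls on the same plate. IC50 taken from the concentration–response curve, averaged over independent experiments. DMSO ≤0.1%.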
As a reminder, the IC50 is the concentration needed to halve the response being measured. `COc1ccc2nc3cc(Cl)ccc3c(NCCCCCCCCCCCCNc3c4ccc(Cl)cc4nc4ccc(OC)cc34)c2c1`: the IC50 turned out to be 0.176 µM.

Regarding `COc1ccc2nc3cc(Cl)ccc3c(NCCCN(CCCNc3c4ccc(Cl)cc4nc4ccc(OC)cc34)C(=O)C(CCCCNC(=O)OCC3c4ccccc4-c4ccccc43)NC(=O)OC(C)(C)C)c2c1` (centres undefined), the half-inhibitory concentration (IC50) came to 0.273 µM.

The test system of another test is MRC5. The test can be described thus: Cytotoxicity on MRC-5 cells at 3.13 uM. The class given is functional. Particulars: Homo sapiens. An outline of the steps: as §4
With `COc1ccc2nc3cc(Cl)ccc3c(NCCCCCCCCCCCCNc3c4ccc(Cl)cc4nc4ccc(OC)cc34)c2c1`, the cytotoxicity at 3.13 µM is 0%.

`COc1ccc2nc3cc(Cl)ccc3c(NCCCN(CCCNc3c4ccc(Cl)cc4nc4ccc(OC)cc34)C(=O)C(CCCCNC(=O)OCC3c4ccccc4-c4ccccc43)NC(=O)OC(C)(C)C)c2c1` (centres undefined) registered a cytotoxicity at 3.13 µM of 20%.

The subject of another test is Leishmania infantum. Kind of test: Percentage of activity against Leishmania infantum at 1.56 uM.
Details: not given
The class given is functional. An outline of the steps: as §1
`COc1ccc2nc3cc(Cl)ccc3c(NCCCCCCCCCCCCNc3c4ccc(Cl)cc4nc4ccc(OC)cc34)c2c1`: the “Antileishmanial activity (% reduction of parasite load)” value came to 0%.

In the case of `COc1ccc2nc3cc(Cl)ccc3c(NCCCN(CCCNc3c4ccc(Cl)cc4nc4ccc(OC)cc34)C(=O)C(CCCCNC(=O)OCC3c4ccccc4-c4ccccc43)NC(=O)OC(C)(C)C)c2c1` (centres undefined), the “Antileishmanial activity (% reduction of parasite load)” value stood at 0%.

A further test deals with Trypanosoma cruzi. Kind of test: Percentage of activity against Trypanosoma cruzi at 1.56 uM. The class given is functional.
Details: not given
In a few lines: as §3
Compound `COc1ccc2nc3cc(Cl)ccc3c(NCCCCCCCCCCCCNc3c4ccc(Cl)cc4nc4ccc(OC)cc34)c2c1` registered a Parasite load reduction of 0%.

Compound `COc1ccc2nc3cc(Cl)ccc3c(NCCCN(CCCNc3c4ccc(Cl)cc4nc4ccc(OC)cc34)C(=O)C(CCCCNC(=O)OCC3c4ccccc4-c4ccccc43)NC(=O)OC(C)(C)C)c2c1` (centres undefined) gave a Parasite load reduction of 0%.

The subject of another test is Trypanosoma brucei. Kind of test: Percentage of activity against Trypanosoma brucei at 6.25 uM. The class given is functional.
Details: not given
An outline of the steps:
as §2
As for `COc1ccc2nc3cc(Cl)ccc3c(NCCCCCCCCCCCCNc3c4ccc(Cl)cc4nc4ccc(OC)cc34)c2c1`, the “Inhibition of parasite multiplication” value came to 100%.

For `COc1ccc2nc3cc(Cl)ccc3c(NCCCN(CCCNc3c4ccc(Cl)cc4nc4ccc(OC)cc34)C(=O)C(CCCCNC(=O)OCC3c4ccccc4-c4ccccc43)NC(=O)OC(C)(C)C)c2c1` (centres undefined), the “Inhibition of parasite multiplication” value is given as 100%.

The test system of another test is MRC5. The test can be described thus: Cytotoxicity on MRC-5 cells at 12.5 uM. Particulars: Homo sapiens. The class given is functional. An outline of the steps: as §4
The compound `COc1ccc2nc3cc(Cl)ccc3c(NCCCCCCCCCCCCNc3c4ccc(Cl)cc4nc4ccc(OC)cc34)c2c1` displayed a cytotoxicity at 12.5 µM of 20%.

For the compound `COc1ccc2nc3cc(Cl)ccc3c(NCCCN(CCCNc3c4ccc(Cl)cc4nc4ccc(OC)cc34)C(=O)C(CCCCNC(=O)OCC3c4ccccc4-c4ccccc43)NC(=O)OC(C)(C)C)c2c1` (centres undefined), the cytotoxicity at 12.5 µM was 90%.
